Measured values as given in the M2OR odorant receptor database.
Residue numbers refer to the chain shown, from its start.

How the values were obtained:
Settings in all cases: stereoisomer not certain
[1] = molecular target: T1, OR4N4 (Homo sapiens) (UniProt Q8N0Y3)
T1 sequence (whole entry): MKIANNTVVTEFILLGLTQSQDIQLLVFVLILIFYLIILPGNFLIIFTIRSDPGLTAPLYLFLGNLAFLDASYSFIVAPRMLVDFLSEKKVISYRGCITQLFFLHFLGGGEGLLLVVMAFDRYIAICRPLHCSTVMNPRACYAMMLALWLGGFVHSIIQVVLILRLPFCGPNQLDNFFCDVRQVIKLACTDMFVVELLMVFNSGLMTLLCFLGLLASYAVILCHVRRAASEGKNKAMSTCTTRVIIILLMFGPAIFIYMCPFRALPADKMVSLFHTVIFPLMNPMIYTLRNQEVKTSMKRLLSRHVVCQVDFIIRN
Outline: (§1)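 Each entry records the cell line, G-protein, co-transfected protein and tags used. Methods varied with the source, often transient luciferase assays in mammalian cell lines. A receptor–molecule pair is called responsive (active) if the original authors judged its signal statistically different from baseline and non-responsive (inactive) otherwise.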

[2] = molecular target: T2, OR4N5 (Homo sapiens) (UniProt Q8IXE1)
T2 sequence (whole entry): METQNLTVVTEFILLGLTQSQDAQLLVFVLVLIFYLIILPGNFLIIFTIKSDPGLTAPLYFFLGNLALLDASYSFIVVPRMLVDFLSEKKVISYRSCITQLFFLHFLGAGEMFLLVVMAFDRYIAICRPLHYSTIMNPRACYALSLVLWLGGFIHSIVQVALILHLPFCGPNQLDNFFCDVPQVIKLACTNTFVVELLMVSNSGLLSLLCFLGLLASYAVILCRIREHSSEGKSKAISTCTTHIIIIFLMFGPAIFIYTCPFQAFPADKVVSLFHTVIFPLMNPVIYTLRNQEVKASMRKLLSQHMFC
Outline: as §1

[3] = molecular target: T3, OR4P4 (Homo sapiens) (UniProt Q8NGL7)
T3 sequence (whole entry): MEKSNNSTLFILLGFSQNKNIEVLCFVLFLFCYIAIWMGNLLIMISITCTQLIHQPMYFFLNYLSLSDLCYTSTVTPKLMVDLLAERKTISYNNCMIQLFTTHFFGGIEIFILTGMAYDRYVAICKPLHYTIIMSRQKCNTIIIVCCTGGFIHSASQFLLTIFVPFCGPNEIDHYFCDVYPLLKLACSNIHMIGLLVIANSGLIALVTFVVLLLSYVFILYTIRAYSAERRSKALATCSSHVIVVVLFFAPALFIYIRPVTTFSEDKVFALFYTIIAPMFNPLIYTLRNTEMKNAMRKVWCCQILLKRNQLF
Outline: as §1

[4] = molecular target: T4, OR4Q3 (Homo sapiens) (UniProt Q8NH05)
T4 sequence (whole entry): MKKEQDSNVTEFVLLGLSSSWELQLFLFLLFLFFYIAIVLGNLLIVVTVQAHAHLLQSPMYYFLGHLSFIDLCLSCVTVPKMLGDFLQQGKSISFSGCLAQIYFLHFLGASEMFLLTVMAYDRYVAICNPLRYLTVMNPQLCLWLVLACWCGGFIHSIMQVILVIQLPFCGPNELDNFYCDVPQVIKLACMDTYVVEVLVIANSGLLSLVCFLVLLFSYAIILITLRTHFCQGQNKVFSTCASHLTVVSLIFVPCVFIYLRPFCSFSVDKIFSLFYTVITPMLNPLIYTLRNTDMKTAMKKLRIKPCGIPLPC
Outline: as §1

[5] = molecular target: T5, OR4S1 (Homo sapiens) (UniProt Q8NGB4)
T5 sequence (whole entry): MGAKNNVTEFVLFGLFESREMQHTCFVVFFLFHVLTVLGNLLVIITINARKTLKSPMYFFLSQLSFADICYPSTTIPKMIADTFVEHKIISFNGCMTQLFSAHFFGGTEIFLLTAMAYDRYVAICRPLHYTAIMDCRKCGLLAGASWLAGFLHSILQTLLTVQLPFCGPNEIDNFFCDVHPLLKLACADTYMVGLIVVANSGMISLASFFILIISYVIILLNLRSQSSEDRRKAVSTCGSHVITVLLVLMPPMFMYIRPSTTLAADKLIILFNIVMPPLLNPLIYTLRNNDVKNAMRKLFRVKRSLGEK
Outline: as §1

[6] = molecular target: T6, OR4S2 (Homo sapiens) (UniProt Q8NH73)
T6 sequence (whole entry): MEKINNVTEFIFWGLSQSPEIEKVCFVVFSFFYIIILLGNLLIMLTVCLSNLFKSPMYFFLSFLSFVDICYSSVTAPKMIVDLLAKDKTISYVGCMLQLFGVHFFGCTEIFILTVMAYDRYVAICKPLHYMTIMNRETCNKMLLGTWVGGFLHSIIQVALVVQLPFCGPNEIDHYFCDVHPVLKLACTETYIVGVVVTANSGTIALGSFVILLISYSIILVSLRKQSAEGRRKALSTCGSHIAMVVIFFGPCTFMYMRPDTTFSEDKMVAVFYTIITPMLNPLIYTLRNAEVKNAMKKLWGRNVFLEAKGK
Outline: as §1

[7] = molecular target: T7, OR4X1 (Homo sapiens) (UniProt Q8NH49)
T7 sequence (whole entry): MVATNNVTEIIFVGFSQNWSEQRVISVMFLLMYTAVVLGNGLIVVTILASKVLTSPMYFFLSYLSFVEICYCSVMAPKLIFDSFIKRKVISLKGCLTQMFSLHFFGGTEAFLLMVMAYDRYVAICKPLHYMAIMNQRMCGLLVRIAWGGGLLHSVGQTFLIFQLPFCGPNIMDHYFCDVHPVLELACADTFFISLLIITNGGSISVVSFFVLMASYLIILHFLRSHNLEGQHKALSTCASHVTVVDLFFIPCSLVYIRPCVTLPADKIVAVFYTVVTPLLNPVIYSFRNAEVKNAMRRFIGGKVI
Outline: as §1

[8] = molecular target: T8, OR4X2 (Homo sapiens) (UniProt Q8NGF9)
T8 sequence (whole entry): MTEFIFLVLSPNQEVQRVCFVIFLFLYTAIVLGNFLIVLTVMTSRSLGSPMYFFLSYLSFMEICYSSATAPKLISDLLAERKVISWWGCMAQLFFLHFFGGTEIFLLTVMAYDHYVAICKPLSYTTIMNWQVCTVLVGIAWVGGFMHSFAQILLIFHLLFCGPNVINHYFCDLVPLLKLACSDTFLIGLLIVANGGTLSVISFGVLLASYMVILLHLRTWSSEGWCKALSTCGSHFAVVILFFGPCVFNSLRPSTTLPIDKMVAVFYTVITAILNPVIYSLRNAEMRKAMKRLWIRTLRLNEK
Outline: as §1

[9] = molecular target: T9, OR51A2 (Homo sapiens) (UniProt Q8NGJ7)
T9 sequence (whole entry): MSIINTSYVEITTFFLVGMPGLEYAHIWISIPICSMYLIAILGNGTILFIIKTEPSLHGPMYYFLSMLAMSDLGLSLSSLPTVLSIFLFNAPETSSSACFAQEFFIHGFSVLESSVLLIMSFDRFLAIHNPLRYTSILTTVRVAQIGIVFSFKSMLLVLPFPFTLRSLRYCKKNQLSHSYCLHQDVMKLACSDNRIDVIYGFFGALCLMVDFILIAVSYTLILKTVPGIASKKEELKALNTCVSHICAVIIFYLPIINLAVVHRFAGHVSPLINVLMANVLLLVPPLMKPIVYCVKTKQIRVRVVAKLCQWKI
Outline: as §1

[10] = molecular target: T10, OR51A4 (Homo sapiens) (UniProt Q8NGJ6)
T10 sequence (whole entry): T9 sequence (whole entry) with G59E, T94I, S97N, S167N, P227L, E235Q, G267R, M288T, K289N, W311R
Outline: as §1

[11] = molecular target: T11, OR51A7 (Homo sapiens) (UniProt Q8NH64)
T11 sequence (whole entry): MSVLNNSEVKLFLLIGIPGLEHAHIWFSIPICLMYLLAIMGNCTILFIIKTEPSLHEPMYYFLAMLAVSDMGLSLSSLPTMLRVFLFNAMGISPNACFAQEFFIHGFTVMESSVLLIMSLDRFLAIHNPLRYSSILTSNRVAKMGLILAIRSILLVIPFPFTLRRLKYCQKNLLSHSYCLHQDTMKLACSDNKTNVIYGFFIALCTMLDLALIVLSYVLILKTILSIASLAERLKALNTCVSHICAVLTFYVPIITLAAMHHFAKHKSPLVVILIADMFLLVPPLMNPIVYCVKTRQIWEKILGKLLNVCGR
Outline: as §1

[12] = molecular target: T12, OR51B2 (Homo sapiens) (UniProt Q9Y5P1)
T12 sequence (whole entry): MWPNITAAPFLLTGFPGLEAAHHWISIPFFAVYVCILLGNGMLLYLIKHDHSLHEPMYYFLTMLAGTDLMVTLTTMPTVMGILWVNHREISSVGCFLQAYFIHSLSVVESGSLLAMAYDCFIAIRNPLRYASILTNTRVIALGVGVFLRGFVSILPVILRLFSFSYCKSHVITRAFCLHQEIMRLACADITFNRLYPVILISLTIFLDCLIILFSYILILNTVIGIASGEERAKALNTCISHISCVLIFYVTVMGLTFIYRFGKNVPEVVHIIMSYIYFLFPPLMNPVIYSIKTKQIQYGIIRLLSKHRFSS
Outline: as §1

[13] = molecular target: T13, OR51B4 (Homo sapiens) (UniProt Q9Y5P0)
T13 sequence (whole entry): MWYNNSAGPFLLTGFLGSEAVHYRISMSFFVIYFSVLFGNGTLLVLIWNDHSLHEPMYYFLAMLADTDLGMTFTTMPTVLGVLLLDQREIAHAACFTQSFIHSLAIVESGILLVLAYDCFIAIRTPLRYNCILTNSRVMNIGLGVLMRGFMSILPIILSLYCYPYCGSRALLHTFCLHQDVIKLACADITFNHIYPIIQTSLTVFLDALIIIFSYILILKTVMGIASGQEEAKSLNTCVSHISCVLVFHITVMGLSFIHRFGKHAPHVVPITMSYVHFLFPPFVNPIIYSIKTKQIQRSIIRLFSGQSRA
Outline: as §1

[14] = molecular target: T14, OR51B5 (Homo sapiens) (UniProt Q9H339)
T14 sequence (whole entry): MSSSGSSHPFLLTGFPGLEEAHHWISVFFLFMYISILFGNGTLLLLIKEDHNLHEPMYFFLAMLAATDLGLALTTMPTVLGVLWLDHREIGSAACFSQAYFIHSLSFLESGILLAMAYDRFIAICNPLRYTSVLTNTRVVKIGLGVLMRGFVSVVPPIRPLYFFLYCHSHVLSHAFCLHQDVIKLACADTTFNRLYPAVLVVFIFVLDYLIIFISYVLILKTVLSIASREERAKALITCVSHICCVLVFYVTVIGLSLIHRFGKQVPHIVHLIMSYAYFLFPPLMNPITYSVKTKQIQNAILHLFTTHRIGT
Outline: as §1

[15] = molecular target: T15, OR51B6 (Homo sapiens) (UniProt Q9H340)
T15 sequence (whole entry): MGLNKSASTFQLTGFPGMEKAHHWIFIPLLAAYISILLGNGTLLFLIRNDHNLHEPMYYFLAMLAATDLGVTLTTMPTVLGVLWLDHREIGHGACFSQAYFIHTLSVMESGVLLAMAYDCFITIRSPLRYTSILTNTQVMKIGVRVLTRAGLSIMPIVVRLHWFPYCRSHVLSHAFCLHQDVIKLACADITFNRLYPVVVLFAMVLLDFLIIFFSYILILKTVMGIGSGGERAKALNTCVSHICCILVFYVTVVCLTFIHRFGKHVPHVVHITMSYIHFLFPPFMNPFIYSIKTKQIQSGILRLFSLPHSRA
Outline: as §1

Measured: odorant receptor agonist call

CC(CO)CS (stereo not given)
inactive: [1] | [2] | [3] | [4] | [5] | [6] | [7] | [8] | [9] | [10] | [11] | [12] | [13] | [14] | [15]

CCCCCCCCCCCCCC(=O)OCC
inactive: [14]

CCCCCC1CCCC(=O)O1 (stereo not given)
inactive: [9] | [10] | [11] | [12] | [13] | [14] | [15]

CC(=O)O
inactive: [14]

COc1ccc2[nH]cc(CCNC(C)=O)c2c1
inactive: [14]

CCC(S)C(C)CO (stereo not given)
inactive: [1] | [2] | [3] | [4] | [5] | [6] | [7] | [8] | [9] | [10] | [11] | [12] | [13] | [14] | [15]
